Rows were chosen to be rich in hits. Some 2.3% of all compounds tested hit in one or more screens of this group.
SUMO1-SIM PPI: alters human SUMO1 binding to SIM partners; P63165; SUMO1 binding to a labelled peptide, TR-FRET, 1 h; AID 602429; 360,000 compounds, 0.33% hits; inhibition, % at 20 µM; in the data active = inhibition above about 37%
Target sequence (P63165 whole entry, looked up): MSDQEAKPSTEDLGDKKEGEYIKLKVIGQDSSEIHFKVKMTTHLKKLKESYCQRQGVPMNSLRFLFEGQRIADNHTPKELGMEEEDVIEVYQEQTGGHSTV
LMPTP inh: LMPTP (human) inhibition. recombinant LMPTP-A, OMFP fluorogenic substrate, fluorescence intensity. P24666. 360,000 compounds, 0.22% hits. inhibition, % at 20 µM;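 active = compounds that cut the enzyme signal by at least half of the control window in the single-dose screen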;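 also: plate controls were DMSO wells with enzyme plus substrate for no effect and substrate without enzyme for full effect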
Target sequence (P24666 whole entry, looked up): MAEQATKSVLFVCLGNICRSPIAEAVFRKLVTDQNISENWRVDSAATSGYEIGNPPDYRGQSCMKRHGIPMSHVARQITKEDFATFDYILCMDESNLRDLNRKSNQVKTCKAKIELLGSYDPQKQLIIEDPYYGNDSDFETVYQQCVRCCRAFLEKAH
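Buffer or medium: Bis-Tris pH 6.0, DTT, detergent; Assay system: LMPTP-A enzyme; Quantity: 0.625 nM enzyme; Detection: endpoint fluorescence intensity; Times: 50 min dark incubation at room temperature; Controls: substrate-only low control, DMSO enzyme-plus-substrate high control; Doses: single 20 µM dose; Read-out: percent inhibition versus substrate-only and uninhibited controls; Reagent: 400 µM OMFP.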
DNMT1 inh: inhibitors of human DNMT1; P26358; DNMT1 molecular beacon, Hinp1I cleavage, fluorescence; inhibition (reported as % activation of signal), % at 10 µM; 360,000 compounds, 0.83% hits; AID 588458; in the data active = inhibition above about 50%
Scp-1 inhibitor: Scp-1 (human) phosphatase inhibition. 340,000 compounds, 0.88% hits. Recombinant Scp1, phosphopeptide, malachite green phosphate absorbance. inhibition, % at 20 µM;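 active = inhibition above about 50% at 20 µM, limit read from the data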;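 also: plate controls were DMSO wells with enzyme for no effect and wells lacking enzyme for full effect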
Target sequence (Q9GZU7 76-261 limits assumed): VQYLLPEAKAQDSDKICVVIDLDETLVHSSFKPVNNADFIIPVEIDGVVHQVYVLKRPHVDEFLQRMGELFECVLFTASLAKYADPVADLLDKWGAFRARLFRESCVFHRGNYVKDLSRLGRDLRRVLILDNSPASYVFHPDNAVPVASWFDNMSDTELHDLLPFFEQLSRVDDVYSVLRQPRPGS
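Test system: SCP-1 catalytic domain; Buffer or medium: Acidic Tris acetate buffer with magnesium and detergent; Also added: Phosphorylated 17-residue peptide substrate; Compound: single 20 µM dose, 1% DMSO; Schedule: enzyme reaction 45 min at room temperature, colour 5 min, stabilisation 30 min; Signal: Phosphate-binding colour reagent, absorbance read at 630 nm.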
Rpn11 inh: Rpn11 (human) deubiquitinase inhibition; O00487; human 26S proteasome, Ub4-pepOG fluorescence polarization; 20S core pre-blocked with epoxomicin; inhibition, % at 20 µM; 360,000 compounds, 0.59% hits;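 active = inhibition at 20 µM, scaled to each plate's controls, above about 33%, limit read from the data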
STEP block: blocks human striatal-enriched tyrosine phosphatase. 360,000 compounds, 0.25% hits. AID 588621. inhibition, % at 20 µM. recombinant STEP, OMFP fluorogenic substrate, fluorescence. P54829;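 active = inhibition at 20 µM, scaled per plate between control wells, above about 37%, limit read from the data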;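 also: 0% = DMSO with enzyme and substrate and 100% = substrate only without enzyme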
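Material: STEP (striatal-enriched tyrosine phosphatase) enzyme, cell-free | Medium: 50 mM Bis-Tris pH 6.0 with 2.5 mM DTT and 0.005% Tween 20 | Read-out: Percent inhibition scaled to no-enzyme and uninhibited-enzyme controls, plate-pattern corrected | Signal: Fluorescence read at 480 nm ex / 540 nm em | Times: 20 min reaction, room temperature, in the dark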
Scp-1 conf: Scp-1 (human) inhibition, single-dose confirmed. shares compounds with Scp-1 inhibitor. recombinant SCP-1 catalytic domain, phosphate release, malachite green absorbance. 2,500 compounds, 61% hits. AID 540281. inhibition, % at 20 µM;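 also: plate controls were DMSO with enzyme for no effect and buffer wells lacking enzyme for full effect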
MG interference: counter-screen for Scp-1 inhibitors: colorimetric interference; shares compounds with Scp-1 inhibitor; Colorimetric interference counterscreen, malachite green absorbance 630 nm; apparent inhibition (interference), % at 20 µM; 2,500 tested, under 10 active; AID 540313;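 also: compounds added after enzyme reaction finished so only phosphate colour detection is probed; plate controls were DMSO wells with completed Scp-1 reaction for no effect and substrate wells lacking enzyme for full effect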
Scp1 DSF: binds human Scp-1, shifting its melting temperature. AID 540329. 1,500 compounds, 25% hits. Recombinant SCP1, Sypro Orange thermal shift Tm. thermal shift relative to vanadate control, % at 40 µM. shares compounds with Scp-1 inhibitor;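 active = substances whose mean melting-temperature shift, as a percentage of the reference inhibitor's shift, reaches about 5.3%, limit read from the data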;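 also: 0% = Tm of DMSO wells and 100% = Tm with sodium orthovanadate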
* = called active by the depositor; / = no result shown.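 The calls were made as follows, unless noted: active = inhibition of at least 30% at 20 µM; inactive = the rest.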

SMILES	SUMO1-SIM PPI	LMPTP inh	DNMT1 inh	Scp-1 inhibitor	Rpn11 inh	STEP block	Scp-1 conf	MG interference	others
CCn1ncc(Br)c1C(=O)NC(C)c1ccccc1 (configuration not stated)	3	-1	1	81*	-2	-19	-1	-5
CCCCn1c(N)c(N(CCC(C)C)C(=O)COC(=O)Cc2ccc(Cl)cc2)c(=O)[nH]c1=O	2	-29	6	-7	8	-9	/	/
CCOC(=O)c1cc2c(=O)n3cccc(C)c3nc2n(Cc2ccco2)c1=NC(=O)c1cccnc1	11	2	15	52*	2	-19	44*	-11	Scp1 DSF=6.9*
O=C(Nc1ccc2c(c1)CCC2)c1cc(=O)[nH]c2ccccc12	5	1	0	-6	4	1	/	/
COc1ccc(CNC(=O)CN(C)S(=O)(=O)c2ccc3c(c2)n(C)c(=O)c(=O)n3C)cc1	5	-1	0	-6	-1	0	-8	-12
Cc1n[nH]c(=S)n(NC(=O)/C=C/C(=O)Nn2c(=S)[nH]nc(C)c2=O)c1=O	67*	1	34	21	0	6	/	/
CC(C)N(C(=O)CSc1nnc(-c2ccc3c(c2)OCO3)n1C)C(C)C	-3	0	0	55*	-3	-1	-24	-19
CCOCCCn1c(=NC(C)=O)c(C#N)cc2c(=O)n3ccccc3nc21	-19	3	13	2	-6	4	/	/
O=C(c1cc(F)c(F)cc1Cl)N1CCN(S(=O)(=O)c2cccs2)CC1	3	-1	1	-5	7	0	/	/
O=C(N/N=C/c1ccc(-c2cccc([N+](=O)[O-])c2)o1)c1ccc([N+](=O)[O-])cc1	-11	2	2	52*	8	3	-20	-18
O=c1c2c([nH]c3ccccc13)CCCC2	3	0	1	-3	-4	5	/	/
O=C(NNC(=O)c1cccc2ccccc12)c1ccc(Cl)c(Cl)c1	-2	0	-5	-3	0	-1	/	/
COc1ccc(C2Nc3ccccc3NC3=C2C(=O)CC(C)(C)C3)cc1O (configuration not stated)	-11	-1	21	56*	-6	1	-6	-20
CC(C)c1ccc(NC(=O)c2cc([N+](=O)[O-])ccc2N2CCOCC2)cc1	-18	1	1	55*	5	1	-11	-13
COc1cccc(CC(=O)n2nc(N)c3cc4ccc(OC)cc4nc32)c1	1	2	-8	-12	2	2	/	/
O=C(NN1C(=O)C2C(C1=O)C1C=CC2C12CC2)c1ccc(Cl)cc1 (configuration not stated)	1	-3	-2	-4	2	2	/	/
C=CCOc1ccc(/C=C\c2nc(O)c([N+](=O)[O-])c(=O)[nH]2)cc1OC	7	-1	9	62*	1	2	59*	-2	Scp1 DSF=-8
COc1ccc(/C=C/c2ccc3ccccc3[n+]2C)cc1OC	-30	2	-2	99*	13	0	4	-6
COc1ccc(-c2nonc2NC(=O)c2ccco2)cc1OC	-3	-1	2	58*	-6	-4	-14	-16
COC(=O)c1c(NC(=O)CN2C(=O)C(=O)N(C(C)C)C2=O)sc(C)c1C	2	1	-3	-3	0	0	/	/
Cc1cccc(C(=O)NC2CCN(C(=O)NCc3ccccc3)CC2)c1	0	0	5	75*	5	0	60*	-11	Scp1 DSF=-3
Cc1c(Cl)c(C(F)F)nn1CC(=O)NC1C(=O)N2C(C(=O)O)=C(CSc3nnnn3C)CSC12 (configuration not stated)	13	1	27	68*	-6	7	56*	-19	Scp1 DSF=5
C[C@H](CO)N1C[C@H](C)[C@@H](CN(C)C(=O)Nc2ccc3c(c2)OCO3)Oc2ccc(NC(=O)Nc3ccc4c(c3)OCO4)cc2C1=O	-1	0	-5	8	2	-3	/	/
O=C(NNC(=O)c1ccccc1OCc1ccccc1Cl)c1csc(N2CCOCC2)n1	1	0	-2	-5	4	-1	/	/
Cc1cc(/C=c2\sc3nc4ccccc4n3c2=O)c(C)n1-c1ccc(C(=O)O)cc1	25	4	43	20	35	6	/	/
SMILES	SUMO1-SIM PPI	LMPTP inh	DNMT1 inh	Scp-1 inhibitor	Rpn11 inh	STEP block	Scp-1 conf	MG interference	others
O=C(/C(=C(\[O-])c1ccccc1)[n+]1ccc2ccccc2c1)c1ccc(Cl)cc1	-5	0	-20	-1	18	-2	/	/
O=C(CCN1C(=O)/C(=C/c2ccc(Cl)cc2)SC1=S)Nc1cccc(C(=O)O)c1	-7	1	0	89*	2	10	66*	-3	Scp1 DSF=9.7*
C/C(=N\Nc1c([N+](=O)[O-])c(C)nn1C)c1ccc(F)cc1F	-6	0	2	-6	1	15	/	/
CC(=O)N1CCN(c2nc(-c3ccco3)c3c(c2C#N)CC(C)(C)SC3)CC1	8	1	-8	-12	11	3	/	/
NNc1nccc(Nc2ccccc2C(=O)O)n1	27	20	2	66*	-3	0	65*	-7	Scp1 DSF=0
CN(C)S(=O)(=O)c1ccc(C(=O)NCC[N+]2(C)CCCCCC2)o1	4	-3	-1	68*	-4	-4	-21	-19
O=C(O)c1ccccc1C(=O)NCCCCCCNC(=O)c1ccccc1C(=O)O	-3	-5	1	-6	-3	0	/	/

From PubChem BioAssay
